According to PMC5492419 (ACS Central Science, 2017):

Legend:
[1] = tested on: mouse macrophage J774 cells; assay type: cell-based; details: 0.3 mg/mL peptide in human plasma, 2% apoB-depleted plasma, 4 h
Procedure, shortened: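 Mouse macrophage J774 cells were incubated 4 h with 2% apoB-depleted plasma samples. The plasma was human plasma pre-treated with peptide at 0.3 mg/mL (~270 μM cyclic peptide), with a concentration range for one peptide. Efflux was expressed relative to vehicle-treated plasma, set as 0% efflux. Samples were run in quadruplicate and reported as mean ± SD. Peptide alone as acceptor was also tested against vehicle.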

human plasma HDL = assay: Human plasma remodeling, Western blot for human apoA-I; assay type: biochemical; details: Western blot, 0.4, 0.2, 0.1 mg/mL
Procedure, shortened: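 Lipid-poor pre-beta HDL was then detected by Western blotting for human apoA-I. The positive control was a control peptide at 0.1 mg/mL, and the negative control was 10% sucrose.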

human plasma HDLs = assay: Pre-beta HDL ELISA after incubating human plasma with peptide; assay type: biochemical; details: ELISA screen
Procedure, shortened: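 Peptides were incubated with human plasma in vitro for 1 h. Pre-beta HDL was then quantified by ELISA and reported as the concentration of pre-beta HDL generated, as mean ± SD.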

Row | Substance | cholesterol efflux, in words [1] | plasma HDL remodeling, in words (human plasma HDL) | HDL remodeling activity (pre-beta HDL formation), in words (human plasma HDLs)
1 | Ac-wLwSeQsO-NH2 [compound 82] | failed to remodel plasma HDL or promote cholesterol efflux | failed to remodel plasma HDL | –
2 | WlWrEqEr [compound 22] | – | – | nearly identical
3 | c[wL^MewSeQ^MesO] [compound 83] | greatly diminished | greatly diminished | –
4 | pyLwKsKsK [compound 37] | – | – | promoted HDL remodeling
5 | wAOwReQeR [compound 24] | – | – | less active than peptide 21
6 | wHLwReQeR [compound 23] | – | – | less active than peptide 21
7 | wLWReQeR [compound 28] | – | – | reduced
8 | wLwErQrE [compound 30] | dramatically reduced compared to that of 21 | – | dramatically reduced compared to 21
9 | wLwREQeR [compound 29] | – | – | reduced
10 | wLwReQeO [compound 18] | – | – | essentially inactive
11 | wMeLwReMeQeR [peptide 27] | – | – | greatly diminished compared to 21
12 | wNAwReQeR [compound 26] | – | – | less active than peptide 21
13 | wWwReQeR [compound 25] | – | – | less active than peptide 21
